From ChEMBL document CHEMBL1124415, “Acrylamide derivatives as antiallergic agents. 2. Synthesis and structure-activity relationships of N-[4-[4-(diphenylmethyl)-1-piperazinyl]butyl]-3-(3-pyridyl)acryl amides” (J Med Chem, 1989) come the findings set out here.

A value given as a limit tells only on which side of the number the result lay.

For the first assay, the species on record is Cavia porcellus. As to the kind of experiment: Anti-histaminic activity was measured in guinea pig trachea. Type of assay: functional.
Conditions: not given
The procedure, abridged: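 Zig-zag guinea pig tracheal strips; histamine dose-response curves obtained before and 60 min after adding test compound.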
On to `CN1CCC(=C2c3ccccc3CC(=O)c3sccc32)CC1` [KETOTIFEN], for which the IC50 (as a rule, the concentration needed to halve the response being measured) was 1.6 nM.

The compound `Cc1ccc(/C=C/C(=O)NCCCCN2CCN(C(c3ccccc3)c3ccccc3)CC2)cn1` [TAGORIZINE] returned an IC50 of 120 nM.

The species entered for another assay is Homo sapiens. As to the kind of experiment: Inhibitory activity against histamine release in human basophil. It counts as functional.
Conditions: not given
The procedure, abridged: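 Basophils from nonallergic human volunteers, washed in Tris-A buffer pH 7.4 (first wash with 4 mM EDTA), resuspended at 5-10 × 10^6 leukocytes/mL in Tris-ACM pH 7.6; preincubated with compound 15 min at 37 °C, then 45 min with anti-human IgE.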
With `CN1CCC(=C2c3ccccc3CC(=O)c3sccc32)CC1` [KETOTIFEN], the IC50 is over 100000 nM.

`Cc1ccc(/C=C/C(=O)NCCCCN2CCN(C(c3ccccc3)c3ccccc3)CC2)cn1` [TAGORIZINE] yielded an IC50 of 34000 nM.

In a further assay the test system is Rattus norvegicus. Kind of assay: Antiallergic activity by passive cutaneous anaphylaxis assay upon peroral administration of 20 mg/kg in rat. Type of assay: functional. To be noted: route oral.
With `Cc1ccc(/C=C/C=C/C(=O)NCCCN2CCN(C(c3ccccc3)c3ccccc3)CC2)cn1`, 20 mg/kg produced 35.8% inhibition in vivo.

Turning to `CN1CCC(=C2c3ccccc3CC(=O)c3sccc32)CC1` [KETOTIFEN], the ED50 (commonly the midpoint of the dose-response relation) worked out at 16.3 mg/kg.

The test system of the next assay is Rattus norvegicus. Kind of assay: Antiallergic activity determined by passive cutaneous anaphylaxis assay upon peroral administration of 20 mg/kg in rat. Type of assay: functional. Particulars: route oral.
For `O=C(/C=C/c1ccc(Cl)nc1)NCCCCN1CCN(C(c2ccccc2)c2ccccc2)CC1`, the inhibition in vivo (commonly the share of the control response that was lost under treatment) at 20 mg/kg is 49.3%.

`O=C(/C=C/c1cccnc1)NCCCCN1CCN(C(c2ccccc2)c2ccc(F)cc2)CC1` (stereo not drawn) yielded an inhibition in vivo at 20 mg/kg of 53.8%.

As to `COc1ccc(/C=C/C(=O)NCCCCN2CCN(C(c3ccccc3)c3ccccc3)CC2)cn1`, the inhibition in vivo at 20 mg/kg was 41%.

On to `Cc1ccc(/C=C/C(=O)NCCCCN2CCC(=C(c3ccccc3)c3ccccc3)CC2)cn1`, for which at 20 mg/kg the inhibition in vivo was 99.5%.

Regarding `C/C(=C\c1cccnc1)C(=O)NCCCCN1CCN(C(c2ccccc2)c2ccccc2)CC1`, the inhibition in vivo at 20 mg/kg is 78.9%.

`CCCOc1ccc(/C=C/C(=O)NCCCCN2CCN(C(c3ccccc3)c3ccccc3)CC2)cn1`: the inhibition in vivo at 20 mg/kg was determined as 7.5%.

For the compound `O=C(/C=C/c1cncc(Cl)c1)NCCCCN1CCN(C(c2ccccc2)c2ccccc2)CC1`, at 20 mg/kg the inhibition in vivo was 66.4%.

`O=C(/C=C/C=C/c1cccnc1)NCCCN1CCN(C(c2ccccc2)c2ccccc2)CC1` returned an inhibition in vivo at 20 mg/kg of 40.4%.

`O=C(/C=C/c1ccc(-c2ccccc2)nc1)NCCCCN1CCN(C(c2ccccc2)c2ccccc2)CC1` had an inhibition in vivo at 20 mg/kg of 3.2%.

For `Cc1ccc(C(c2ccc(C)cc2)N2CCN(CCCCNC(=O)/C=C/c3cccnc3)CC2)cc1`, 20 mg/kg produced 20.2% inhibition in vivo.

Consider `O=C(/C=C/c1cccnc1)NCCCCN1CCC(OC(c2ccccc2)c2ccccc2)CC1`, for which at 20 mg/kg the inhibition in vivo was 42.2%.

`O=C(NCCCCN1CCN(C(c2ccccc2)c2ccccc2)CC1)/C(=C/c1cccnc1)c1ccccc1` had an inhibition in vivo at 20 mg/kg of 58%.

For the compound `O=C(/C=C/c1ccc(Oc2ccccc2)nc1)NCCCCN1CCN(C(c2ccccc2)c2ccccc2)CC1`, the inhibition in vivo at 20 mg/kg was found to be 45.6%.

The compound `Cc1ccc(C(c2ccccc2)N2CCN(CCCCNC(=O)/C=C/c3cccnc3)CC2)cc1` (stereo not drawn) came in with an inhibition in vivo at 20 mg/kg of 82.9%.

In turn, `CCSc1ccc(/C=C/C(=O)NCCCCN2CCN(C(c3ccccc3)c3ccccc3)CC2)cn1` registered an inhibition in vivo at 20 mg/kg of 18.6%.

Turning to `CCOc1ccc(/C=C/C(=O)NCCCCN2CCN(C(c3ccccc3)c3ccccc3)CC2)cn1`, the inhibition in vivo at 20 mg/kg was 33.9%.

In the case of `O=C(/C=C/C=C/c1cccnc1)NCCCCN1CCN(C(c2ccccc2)c2ccccc2)CC1`, the inhibition in vivo at 20 mg/kg was determined as 66.4%.

Turning to `Cc1ccc(CCC(=O)NCCCCN2CCN(C(c3ccccc3)c3ccccc3)CC2)cn1`, the inhibition in vivo at 20 mg/kg came to 24.9%.

On to `O=C(CCc1cccnc1)NCCCCN1CCN(C(c2ccccc2)c2ccccc2)CC1`, for which the inhibition in vivo at 20 mg/kg was determined as 28.1%.

Turning to `O=C(/C=C/c1cccnc1Cl)NCCCCN1CCN(C(c2ccccc2)c2ccccc2)CC1`, the inhibition in vivo at 20 mg/kg was under 39.3%.

`COc1ccc(C(c2ccccc2)N2CCN(CCCCNC(=O)/C=C/c3cccnc3)CC2)cc1` (stereo not drawn) gave an inhibition in vivo at 20 mg/kg of 40.9%.

The compound `O=C(/C=C/c1cccnc1)NCCCCN1CCC(=C(c2ccccc2)c2ccccc2)CC1` gave an inhibition in vivo at 20 mg/kg of 85.9%.

Take `O=C(/C=C/c1cncc(O)c1)NCCCCN1CCN(C(c2ccccc2)c2ccccc2)CC1`: 20 mg/kg produced 28.8% inhibition in vivo.

Consider `O=C(/C=C/c1cncc(F)c1)NCCCCN1CCN(C(c2ccccc2)c2ccccc2)CC1`, for which at 20 mg/kg the inhibition in vivo was 65%.

Regarding `CCCCc1ccc(/C=C/C(=O)NCCCCN2CCN(C(c3ccccc3)c3ccccc3)CC2)cn1`, testing at 20 mg/kg gave an inhibition in vivo of 22.2%.

`Cc1ccc(C(c2ccccc2)N2CCN(CCCCNC(=O)/C=C/c3ccc(C)nc3)CC2)cc1` (stereo not drawn) returned an inhibition in vivo at 20 mg/kg of 73.9%.

Regarding `O=C(/C=C/c1cncc(Br)c1)NCCCCN1CCN(C(c2ccccc2)c2ccccc2)CC1`, the inhibition in vivo at 20 mg/kg is 47.5%.

`Cc1ncc(/C=C/C=C/C(=O)NCCCN2CCN(C(c3ccccc3)c3ccccc3)CC2)c(CO)c1O`: the inhibition in vivo at 20 mg/kg was determined as 9.8%.

`Cc1ccc(/C=C/C=C/C(=O)NCCCCN2CCN(C(c3ccccc3)c3ccccc3)CC2)cn1` yielded an inhibition in vivo at 20 mg/kg of 68.8%.

In turn, `CNc1ncccc1/C=C/C(=O)NCCCCN1CCN(C(c2ccccc2)c2ccccc2)CC1` showed an inhibition in vivo at 20 mg/kg of 45.2%.

As to `Cc1ncccc1/C=C/C(=O)NCCCCN1CCN(C(c2ccccc2)c2ccccc2)CC1`, the inhibition in vivo at 20 mg/kg turned out to be 68.8%.

The compound `Cc1cc(/C=C/C(=O)NCCCCN2CCN(C(c3ccccc3)c3ccccc3)CC2)cnc1C` had an inhibition in vivo at 20 mg/kg of 40.5%.

Compound `Cc1ccc(/C=C/C(=O)NCCCCN2CCN(C(c3ccccc3)c3ccccc3)CC2)c(C)n1` yielded an inhibition in vivo at 20 mg/kg of 66.8%.

`COc1cncc(/C=C/C(=O)NCCCCN2CCN(C(c3ccccc3)c3ccccc3)CC2)c1` displayed an inhibition in vivo at 20 mg/kg of 7.6%.

`O=C(/C=C/c1cccnc1)NCCCCN1CCC(C(O)(c2ccccc2)c2ccccc2)CC1` gave an inhibition in vivo at 20 mg/kg of 35.1%.

The compound `CC(C)c1ccc(/C=C/C(=O)NCCCCN2CCN(C(c3ccccc3)c3ccccc3)CC2)cn1` gave an inhibition in vivo at 20 mg/kg of 38.9%.

With `Cc1cccc(C(c2ccccc2)N2CCN(CCCCNC(=O)/C=C/c3cccnc3)CC2)c1` (stereo not drawn), the inhibition in vivo at 20 mg/kg came to 19%.

For the compound `CC/C(=C\c1cccnc1)C(=O)NCCCCN1CCN(C(c2ccccc2)c2ccccc2)CC1`, 20 mg/kg produced 67.8% inhibition in vivo.

For the compound `O=C(/C=C/c1cccnc1)NCCCCN1CCN(C(c2ccccc2)c2ccccc2)CC1`, 20 mg/kg produced 62.3% inhibition in vivo.

Consider `Cc1ncc(/C=C/C(=O)NCCCCN2CCN(C(c3ccccc3)c3ccccc3)CC2)c(CO)c1O`, for which 20 mg/kg produced 53.7% inhibition in vivo.

`Cc1ccc(C(c2ccccc2)N2CCN(CCCCNC(=O)/C=C/c3cccnc3)CC2)cc1C` (stereo not drawn) showed an inhibition in vivo at 20 mg/kg of 5.4%.

With `C/C(=C\C(=O)NCCCCN1CCN(C(c2ccccc2)c2ccccc2)CC1)c1cccnc1`, the inhibition in vivo at 20 mg/kg is 52.2%.

The compound `Cc1ncc(/C=C/C(=O)NCCCCN2CCN(C(c3ccccc3)c3ccccc3)CC2)c2c1OC(C)(C)OC2` registered an inhibition in vivo at 20 mg/kg of 17%.

On to `O=C(/C=C/c1cccnc1)NCCCCN1CCN(C(c2ccccc2)c2ccc(Cl)cc2)CC1` (stereo not drawn), for which the inhibition in vivo at 20 mg/kg is 19.9%.

`Cc1ncc(/C=C/C=C/C(=O)NCCCCN2CCN(C(c3ccccc3)c3ccccc3)CC2)c(CO)c1O` showed an inhibition in vivo at 20 mg/kg of 16.4%.

`CCCc1ccc(/C=C/C(=O)NCCCCN2CCN(C(c3ccccc3)c3ccccc3)CC2)cn1` registered an inhibition in vivo at 20 mg/kg of 44.4%.

The compound `C/C(=C\c1ccc(C)nc1)C(=O)NCCCCN1CCN(C(c2ccccc2)c2ccccc2)CC1` yielded an inhibition in vivo at 20 mg/kg of 58.2%.

Compound `CCC/C(=C\c1cccnc1)C(=O)NCCCCN1CCN(C(c2ccccc2)c2ccccc2)CC1` registered an inhibition in vivo at 20 mg/kg of 44.2%.

The compound `CCCCCOc1ccc(/C=C/C(=O)NCCCCN2CCN(C(c3ccccc3)c3ccccc3)CC2)cn1` returned an inhibition in vivo at 20 mg/kg of 14.9%.

With `O=C(/C=C/c1cccnc1)NCCCCN1CCN(C(c2ccc(Cl)cc2)c2ccc(Cl)cc2)CC1`, the inhibition in vivo at 20 mg/kg was found to be 5.4%.

`Cc1ccc(/C=C/C(=O)NCCCCN2CCN(C(c3ccccc3)c3ccccc3)CC2)cn1` [TAGORIZINE] registered an inhibition in vivo at 20 mg/kg of 81.9%.

A further assay is filed under the species Rattus norvegicus. Kind of assay: ED50 value was measured in rat passive cutaneous anaphylaxis (PCA) by linear regression analysis. It counts as functional.
Conditions: not given
For the compound `Cc1ccc(/C=C/C(=O)NCCCCN2CCN(C(c3ccccc3)c3ccccc3)CC2)cn1` [TAGORIZINE], it took a dose of 3.3 mg/kg to reach the 50% effect level (ED50).
